Measurements gathered from unrelated publications.
Each line is one published result; the experiments were not run side by side. pIC50: −log10 of the molar value.
Organism: Plasmodium falciparum
Effect on: parasite growth

SMILES	technique	strain	time	notes	measurement	value
CCN(CC)CCCC(C)Nc1ccnc2cc(Cl)ccc12 (centres unmarked)		NF54		blood stage	pIC50	8.38
CCN(CC)CCCC(C)Nc1ccnc2cc(Cl)ccc12 (centres unmarked)					pIC50	6.70
O=C(O)/C=C/C=C/c1cccc(Oc2cc(Cl)cc(Cl)c2)c1	SYBR Green			blood stage	pIC50	4.27
NCCCNc1nc2cc(Br)ccc2n1Cc1ccccc1		NF54		blood stage	pIC50	6.42
C[C@H]1[C@@H](O)O[C@@H]2O[C@@]3(C)CC[C@H]4[C@H](C)CC[C@@H]1[C@@]24OO3		3D7	24 h	blood stage	pIC50	7.60
O=C(Nc1cc(F)ccc1C(=O)O)c1ccc(-c2ccccc2)cc1		NF54	48 h	blood stage	pIC50	< 5.00
Clc1ccc2c(c1)nc(NCc1ccccn1)n2Cc1ccccc1		NF54		blood stage	pIC50	< 5.00
O=C1C(O)=C([C@H]2CC[C@H](c3ccc(Cl)cc3)CC2)C(=O)c2ccccc21		3D7	24 h	blood stage	pIC50	8.19
CCN(CC)CCCC(C)Nc1ccnc2cc(Cl)ccc12 (centres unmarked)		D6	72 h	blood stage	IC50	0.01 µg/mL
O=C(Nc1ccc2c(c1)B(O)OC2)Nc1ccc(F)c(C(F)(F)F)c1		NF54		blood stage	pIC50	5.51
Clc1ccc2c(nc(N3CCNCC3)n2Cc2ccccc2)c1Br		NF54		blood stage	pIC50	7.15
CCCCCCCc1c(O)cc(CC=C(C)C)c(O)c1C=O		W2	72 h	drug-resistant strain, blood stage	IC50	2.7 µg/mL
Clc1ccc2c(c1)nc(NCCNCc1ccccc1)n2Cc1ccccc1		NF54		blood stage	pIC50	7.07
CCN(CC)CCCC(C)Nc1ccnc2cc(Cl)ccc12 (centres unmarked)		D10	72 h		pIC50	7.70
Clc1ccc2c(N3CCN(CCCN4CCN(c5ccnc6cc(Cl)ccc56)CC4)CC3)ccnc2c1				blood stage	pIC50	7.59
CCOc1ccc(-c2nc(CNCCc3ccc(F)cc3)cs2)cc1	SYBR Green			blood stage	pIC50	4.77
Clc1ccc2c(c1)nc(NCCNCc1ccncc1)n2Cc1ccccc1		NF54		blood stage	pIC50	5.64
COc1cccc2c(=O)c(C)c(-c3ccc(Cc4ccc(OC(F)(F)F)cc4)cc3)[nH]c12		3D7		blood stage	pIC50	< 6.46
O=C(O)c1ccc(-n2nc(-c3ccccc3O)nc2-c2ccccc2O)cc1	SYBR Green			blood stage	pIC50	4.32
CCCCCCCCCCCCCC(O)CC(O)CO (centres unmarked)		W2		drug-resistant strain, blood stage	IC50	40.8 µg/mL
O=C(Nc1ccccc1C(=O)O)c1ccc(-c2ccc(F)cc2)cc1	resazurin	NF54	48 h	gametocyte	pIC50	< 5.00

SMILES	technique	strain	time	notes	measurement	value
Fc1cc(F)cc(-c2nc3c(N4CCC(CN5CCN(CC(F)(F)F)CC5)CC4)nccc3[nH]2)c1		NF54		blood stage	pIC50	> 7.00
N=C(N)c1ccc(OCCCCCOc2ccc(C(=N)N)cc2)cc1	SYBR Green			blood stage	pIC50	8.25
O=C(O)c1cc(F)ccc1NC(=O)c1ccccc1-c1ccccc1	resazurin	NF54	48 h	gametocyte	pIC50	6.17
O=C(O)c1cc(-c2ccc(Br)cc2)nc2ccc(Cl)cc12	SYBR Green			blood stage	pIC50	4.22
NC1CCN(c2nc3cc(Cl)ccc3n2Cc2ccccc2)CC1		NF54		blood stage	pIC50	7.66
COc1nc2ccc(Br)cc2cc1[C@@H](c1ccccc1)[C@@](O)(CCN(C)C)c1cccc2ccccc12	SYBR Green			blood stage	pIC50	5.96
COC1=CC(c2ccco2)=NC1=Cc1ccc(CCCCCCCCCC(C)O)[nH]1 (centres unmarked)		D6		blood stage	pIC50	< 5.60
CN1CCN(C2CCN(c3nccc4[nH]c(-c5ccc(F)c(C(F)(F)F)c5)nc34)CC2)CC1		NF54		blood stage	pIC50	> 7.00
CCN(CC)CCCC(C)Nc1ccnc2cc(Cl)ccc12 (centres unmarked)		D6		blood stage	pIC50	7.52
Cc1ccc(-c2ccccc2C(=O)Nc2c(C)cccc2C(=O)O)cc1		NF54	48 h	blood stage	pIC50	< 5.00
C#CCCCCCCCCC=CCC(O)CC(O)CO (centres unmarked)		D6		blood stage	IC50	> 47.6 µg/mL
O=C(Nc1c(F)cccc1C(=O)O)c1cccc(-c2ccccc2)c1	resazurin	NF54	48 h	gametocyte	pIC50	< 5.00
C[C@@]12CC[C@@H](O)[C@]3(C)C4=CC(=O)OCC4=C[C@@H](OC1=O)C23 (some centres unmarked)		W2	72 h	drug-resistant strain, blood stage	IC50	0.67 µg/mL
Clc1ccc2c(nc(N3CCNCC3)n2Cc2ccccc2)c1Cl		NF54		blood stage	pIC50	7.26
CO[C@H]1C[C@@H](C[C@H](C)[C@H]2CC(=O)[C@@H](C)/C=C(\C)[C@H](O)[C@H](OC)C(=O)[C@@H](C)C[C@@H](C)/C=C/C=C/C=C(\C)[C@H](OC)C[C@H]3CC[C@H](C)[C@](O)(O3)C(=O)C(=O)N3CCCC[C@@H]3C(=O)O2)CC[C@@H]1OCCO (racemic)	SYBR Green			blood stage	pIC50	5.90
C[C@@H]1CC[C@H]2[C@@H](C)C(=O)O[C@@H]3O[C@@]4(C)CC[C@@H]1[C@]32OO4		W2		drug-resistant strain, blood stage	IC50	0.009 µg/mL
COC1=CC(c2ccc[nH]2)=NC1=Cc1ccc(CCCCCCCCCCO)[nH]1		D6		blood stage	pIC50	6.97
Cc1ccc(C(=O)Nc2ccc(S(=O)(=O)O)c3cc(S(=O)(=O)O)cc(S(=O)(=O)O)c23)cc1NC(=O)c1cccc(NC(=O)Nc2cccc(C(=O)Nc3cc(C(=O)Nc4ccc(S(=O)(=O)O)c5cc(S(=O)(=O)O)cc(S(=O)(=O)O)c45)ccc3C)c2)c1	SYBR Green			blood stage	pIC50	< 4.00
CCc1ccc(C2=NC(=Cc3ccc(CCCCCCCCCC(C)O)[nH]3)C(OC)=C2)[nH]1 (centres unmarked)		D6		blood stage	pIC50	7.77
C#CCCCCCCCCCCCC(O)CC(O)CO (centres unmarked)		W2		drug-resistant strain, blood stage	IC50	32.5 µg/mL
